In ChEMBL document CHEMBL1938293, “Molecular drug-organiser: synthesis, characterization and biological evaluation of penicillin V and/or nalidixic acid calixarene-based podands” (2011):
Active and inactive are the calls of the source. No cut-off for these calls is given here.

Tests used:
[1] = test system: Escherichia coli; test: Antibacterial activity against Escherichia coli ATCC 25922 at 1.88 mg/mL after 24 hrs by disk diffusion assay; format: functional, organism-based
How it was run: (§1)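 Disk diffusion on Mueller–Hinton agar, run per CLSI recommendations. Sterile 6 mm cellulose disks each carried 20 μL of a DMSO solution. Reference drugs were dosed to equal the maximum amount releasable from the calixarene podands. Disks with DMSO alone served as solvent controls. Plates were incubated at 37 °C, and growth-inhibition zone diameter (mm) was read at 24 h.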

[2] = test system: Enterococcus faecalis; test: Antibacterial activity against Enterococcus faecalis ATCC 29212 at 1.88 mg/mL after 24 hrs by disk diffusion assay; format: functional, organism-based; how it was run: as §1
[3] = test system: Staphylococcus aureus; test: Antibacterial activity against Staphylococcus aureus ATCC 29213 at 1.88 mg/mL after 24 hrs by disk diffusion assay; format: functional, organism-based; how it was run: as §1
[4] = test system: Staphylococcus aureus; test: Antibacterial activity against Staphylococcus aureus ATCC 25923 at 1.88 mg/mL after 24 hrs by disk diffusion assay; format: functional, organism-based; how it was run: as §1
[5] = test system: Pseudomonas aeruginosa; test: Antibacterial activity against Pseudomonas aeruginosa ATCC 27853 at 1.88 mg/mL after 24 hrs by disk diffusion assay; format: functional, organism-based; how it was run: as §1
[6] = test system: Escherichia coli; test: Antibacterial activity against Escherichia coli ATCC 25922 at 2.83 mg/mL after 24 hrs by disk diffusion assay; format: functional, organism-based
How it was run: (§2)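 Disk diffusion on Mueller–Hinton agar per CLSI recommendations. Sterile 6 mm cellulose disks were impregnated with 20 μL of the DMSO solution at the stated concentration. Plates were incubated at 37 °C and growth-inhibition zone diameters were read at 24 h. Disks carrying DMSO alone served as solvent control.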

[7] = test system: Enterococcus faecalis; test: Antibacterial activity against Enterococcus faecalis ATCC 29212 at 2.83 mg/mL after 24 hrs by disk diffusion assay; format: functional, organism-based; how it was run: as §2
[8] = test system: Staphylococcus aureus; test: Antibacterial activity against Staphylococcus aureus ATCC 29213 at 2.83 mg/mL after 24 hrs by disk diffusion assay; format: functional, organism-based; how it was run: as §2
[9] = test system: Staphylococcus aureus; test: Antibacterial activity against Staphylococcus aureus ATCC 25923 at 2.83 mg/mL after 24 hrs by disk diffusion assay; format: functional, organism-based; how it was run: as §2
[10] = test system: Pseudomonas aeruginosa; test: Antibacterial activity against Pseudomonas aeruginosa ATCC 27853 at 2.83 mg/mL after 24 hrs by disk diffusion assay; format: functional, organism-based; how it was run: as §2
[11] = test system: Staphylococcus aureus; test: Antibacterial activity against Staphylococcus aureus ATCC 29213 at 1.25 mg/mL after 24 hrs by disk diffusion assay; format: functional, organism-based; how it was run: as §2
[12] = test system: Enterococcus faecalis; test: Antibacterial activity against Enterococcus faecalis ATCC 29212 at 1.25 mg/mL after 24 hrs by disk diffusion assay; format: functional, organism-based; how it was run: as §2
[13] = test system: Staphylococcus aureus; test: Antibacterial activity against Staphylococcus aureus ATCC 25923 at 1.25 mg/mL after 24 hrs by disk diffusion assay; format: functional, organism-based; how it was run: as §2
[14] = test system: Staphylococcus aureus; test: Antibacterial activity against Staphylococcus aureus ATCC 29213 at 5 mg/mL after 24 hrs by disk diffusion assay; format: functional, organism-based; how it was run: as §2
[15] = test system: Enterococcus faecalis; test: Antibacterial activity against Enterococcus faecalis ATCC 29212 at 5 mg/mL after 24 hrs by disk diffusion assay; format: functional, organism-based; how it was run: as §2
[16] = test system: Escherichia coli; test: Antibacterial activity against Escherichia coli ATCC 25922 at 5 mg/mL after 24 hrs by disk diffusion assay; format: functional, organism-based; how it was run: as §2
[17] = test system: Staphylococcus aureus; test: Antibacterial activity against Staphylococcus aureus ATCC 25923 at 5 mg/mL after 24 hrs by disk diffusion assay; format: functional, organism-based; how it was run: as §2
[18] = test system: Pseudomonas aeruginosa; test: Antibacterial activity against Pseudomonas aeruginosa ATCC 27853 at 5 mg/mL after 24 hrs by disk diffusion assay; format: functional, organism-based; how it was run: as §2
[19] = test system: Staphylococcus aureus; test: Antibacterial activity against Staphylococcus aureus ATCC 29213 at 3.25 mg/mL after 24 hrs by disk diffusion assay; format: functional, organism-based; how it was run: as §2
[20] = test system: Enterococcus faecalis; test: Antibacterial activity against Enterococcus faecalis ATCC 29212 at 3.25 mg/mL after 24 hrs by disk diffusion assay; format: functional, organism-based; how it was run: as §2
[21] = test system: Escherichia coli; test: Antibacterial activity against Escherichia coli ATCC 25922 at 3.25 mg/mL after 24 hrs by disk diffusion assay; format: functional, organism-based; how it was run: as §2
[22] = test system: Staphylococcus aureus; test: Antibacterial activity against Staphylococcus aureus ATCC 25923 at 3.25 mg/mL after 24 hrs by disk diffusion assay; format: functional, organism-based; how it was run: as §2
[23] = test system: Pseudomonas aeruginosa; test: Antibacterial activity against Pseudomonas aeruginosa ATCC 27853 at 3.25 mg/mL after 24 hrs by disk diffusion assay; format: functional, organism-based; how it was run: as §2
[24] = test system: Staphylococcus aureus; test: Antibacterial activity against Staphylococcus aureus ATCC 25923 at 5.8 mg/mL after 24 hrs by disk diffusion assay; format: functional, organism-based; how it was run: as §2
[25] = test system: Staphylococcus aureus; test: Antibacterial activity against Staphylococcus aureus ATCC 29213 at 5.8 mg/mL after 24 hrs by disk diffusion assay; format: functional, organism-based; how it was run: as §2
[26] = test system: Staphylococcus aureus; test: Antibacterial activity against Staphylococcus aureus ATCC 29213 at 2.53 mg/mL after 24 hrs by disk diffusion assay; format: functional, organism-based; how it was run: as §2
[27] = test system: Enterococcus faecalis; test: Antibacterial activity against Enterococcus faecalis ATCC 29212 at 2.53 mg/mL after 24 hrs by disk diffusion assay; format: functional, organism-based; how it was run: as §2
[28] = test system: Escherichia coli; test: Antibacterial activity against Escherichia coli ATCC 25922 at 2.53 mg/mL after 24 hrs by disk diffusion assay; format: functional, organism-based; how it was run: as §2
[29] = test system: Staphylococcus aureus; test: Antibacterial activity against Staphylococcus aureus ATCC 25923 at 2.53 mg/mL after 24 hrs by disk diffusion assay; format: functional, organism-based; how it was run: as §2
[30] = test system: Pseudomonas aeruginosa; test: Antibacterial activity against Pseudomonas aeruginosa ATCC 27853 at 2.53 mg/mL after 24 hrs by disk diffusion assay; format: functional, organism-based; how it was run: as §2
[31] = test system: Enterococcus faecalis; test: Antibacterial activity against Enterococcus faecalis ATCC 29212 at 5.8 mg/mL after 24 hrs by disk diffusion assay; format: functional, organism-based; how it was run: as §2
[32] = test system: Escherichia coli; test: Antibacterial activity against Escherichia coli ATCC 25922 at 5.8 mg/mL after 24 hrs by disk diffusion assay; format: functional, organism-based; how it was run: as §2
[33] = test system: Staphylococcus aureus; test: Antibacterial activity against Staphylococcus aureus ATCC 25923 at 10 mg/mL freshly prepared compound after 24 hrs by disk diffusion assay; format: functional; how it was run: as §2
[34] = test system: Staphylococcus aureus; test: Antibacterial activity against Staphylococcus aureus ATCC 25923 at 10 mg/mL 1 month old compound stored at 4 degree C after 24 hrs by disk diffusion assay; format: functional; settings: ATCC 25923, 24 h, read-out: DIZ
How it was run: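 Disk diffusion on Mueller–Hinton agar per CLSI recommendations. The DMSO solution had been stored 1 month at 4 °C before use and was compared with a freshly prepared solution. Sterile 6 mm cellulose disks were impregnated with 20 μL. Plates were incubated at 37 °C and inhibition zone diameter was read at 24 h.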

[35] = test system: Staphylococcus aureus; test: Antibacterial activity against Staphylococcus aureus ATCC 29213 at 10 mg/mL after 24 hrs by disk diffusion assay; format: functional, organism-based; how it was run: as §2
[36] = test system: Enterococcus faecalis; test: Antibacterial activity against Enterococcus faecalis ATCC 29212 at 10 mg/mL after 24 hrs by disk diffusion assay; format: functional, organism-based; how it was run: as §2
[37] = test system: Escherichia coli; test: Antibacterial activity against Escherichia coli ATCC 25922 at 10 mg/mL after 24 hrs by disk diffusion assay; format: functional, organism-based; how it was run: as §2
[38] = test system: Staphylococcus aureus; test: Antibacterial activity against Staphylococcus aureus ATCC 25923 at 10 mg/mL after 24 hrs by disk diffusion assay; format: functional; settings: ATCC 25923, 24 h, read-out: DIZ; how it was run: as §2

CCn1cc(C(=O)O)c(=O)c2ccc(C)nc21
Activity [1]: Active | Activity [2]: inactive | Activity [3]: Active | Activity [4]: Active | Activity [5]: inactive

CC1(C)S[C@@H]2[C@H](NC(=O)COc3ccccc3)C(=O)N2[C@H]1C(=O)O
Activity [6]: inactive | Activity [7]: inactive | Activity [8]: Active | Activity [9]: Active | Activity [10]: inactive | Activity [11]: Active | Activity [12]: Active | Activity [13]: Active

CCn1cc(C(=O)OCCCOc2c3cc(C(C)(C)C)cc2Cc2cc(C(C)(C)C)cc(c2O)Cc2cc(C(C)(C)C)cc(c2OCCCOC(=O)c2cn(CC)c4nc(C)ccc4c2=O)Cc2cc(C(C)(C)C)cc(c2O)C3)c(=O)c2ccc(C)nc21
Activity [14]: inactive | Activity [15]: inactive | Activity [16]: inactive | Activity [17]: inactive | Activity [18]: inactive

CC(C)(C)c1cc2c(O)c(c1)Cc1cc(C(C)(C)C)cc(c1OCCCO)Cc1cc(C(C)(C)C)cc(c1O)Cc1cc(C(C)(C)C)cc(c1OCCCO)C2
Activity [19]: inactive | Activity [20]: inactive | Activity [21]: inactive | Activity [22]: inactive | Activity [23]: inactive

CC(C)(C)c1cc2c(O)c(c1)Cc1cc(C(C)(C)C)cc(c1OCCCOC(=O)[C@@H]1N3C(=O)[C@@H](NC(=O)COc4ccccc4)[C@H]3SC1(C)C)Cc1cc(C(C)(C)C)cc(c1O)Cc1cc(C(C)(C)C)cc(c1OCCCOC(=O)[C@@H]1N3C(=O)[C@@H](NC(=O)COc4ccccc4)[C@H]3SC1(C)C)C2
Activity [24]: Active | Activity [25]: inactive | Activity [26]: inactive | Activity [27]: inactive | Activity [28]: inactive | Activity [29]: inactive | Activity [30]: inactive | Activity [31]: inactive | Activity [32]: inactive

CCn1cc(C(=O)OCCCOc2c3cc(C(C)(C)C)cc2Cc2cc(C(C)(C)C)cc(c2O)Cc2cc(C(C)(C)C)cc(c2OCCCOC(=O)[C@@H]2N4C(=O)[C@@H](NC(=O)COc5ccccc5)[C@H]4SC2(C)C)Cc2cc(C(C)(C)C)cc(c2O)C3)c(=O)c2ccc(C)nc21
diameter of the inhibition zone (DIZ) [33]: 30 mm | zone of inhibition at 10000 µg/mL [34]: 35 mm | Activity [35]: inactive | Activity [36]: inactive | Activity [37]: inactive | zone of inhibition at 10000 µg/mL [38]: 31.5 mm
